MIC, Activity and inhibition data for 13 compounds are collected here from ChEMBL document CHEMBL1140298, “Identification of borinic esters as inhibitors of bacterial cell growth and bacterial methyltransferases, CcrM and MenH” (2005).

≈ marks a conversion by molar mass, not a printed value. Calls of active or inactive are those of the source. No cut-off for these calls is given here.

As usually defined, the inhibition is how much of the control response was suppressed.

In assay [1] the test system is Enterococcus faecalis. As to the kind of experiment: Antibacterial activity against Enterococcus faecalis ATCC 29212. It counts as functional. Put shortly: (§1)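 MIC determined following NCCLS guidelines.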
The test system of assay [2] is Staphylococcus aureus. As to the kind of experiment: Antibacterial activity against Staphylococcus aureus ATCC 29213. It counts as functional. The method in brief:
as §1

Assay [3] has as its system Staphylococcus epidermidis. In words: Antibacterial activity against Staphylococcus epidermidis ATCC 12228. It counts as functional. The method in brief:
as §1

Assay [4] has as its system Enterococcus faecium. As to the kind of experiment: Antibacterial activity against Enterococcus faecium CT26. The format is functional. Put shortly: as §1
Assay [5] deals with Bacillus subtilis. As to the kind of experiment: Antibacterial activity against Bacillus subtilis ATCC 23857. The format is functional. Put shortly: as §1
Assay [6] has as its system Mycobacterium tuberculosis. In words: Antibacterial activity against Mycobacterium tuberculosis H37Rv. The format is functional. Put shortly: (§2)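 MIC read-out, determined according to NCCLS guidelines.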
The test system of assay [7] is Moraxella catarrhalis. As to the kind of experiment: Antibacterial activity against Moraxella catarrhalis. The format is functional. Put shortly:
as §1

Assay [8] concerns Francisella tularensis. In words: Antibacterial activity against Francisella tularensis. The format is functional. Put shortly:
as §2

Assay [9] deals with Yersinia pseudotuberculosis. As to the kind of experiment: Antibacterial activity against Yersinia pseudotuberculosis ATCC 29833. It counts as functional. The method in brief:
as §2

In assay [10] the test system is Haemophilus influenzae. As to the kind of experiment: Antibacterial activity against Haemophilus influenzae ATCC 4976. The format is functional. Put shortly: as §1
The subject of assay [11] is Caulobacter vibrioides. In words: Antibacterial activity against Caulobacter crescentus after 18 hrs. It counts as functional.
The test system of assay [12] is Bacillus anthracis. As to the kind of experiment: Antibacterial activity against Bacillus anthracis. The format is functional. The method in brief: as §2
The subject of assay [13] is Caulobacter vibrioides. As to the kind of experiment: Inhibition of Caulobacter crescentus DNA methyltransferase CcrM assessed as transfer of [3H-Me] to DNA at 100 uM relative to control. Put shortly: (§3)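 Inhibitor at 100 uM; methyl transfer from [3H-Me]-AdoMet to DNA substrate measured, expressed as percent of activity without inhibitor.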
Assay [14] concerns the target T1, Demethylmenaquinone methyltransferase (Bacillus subtilis (strain 168)) (UniProt P31113).
T1 sequence (whole entry): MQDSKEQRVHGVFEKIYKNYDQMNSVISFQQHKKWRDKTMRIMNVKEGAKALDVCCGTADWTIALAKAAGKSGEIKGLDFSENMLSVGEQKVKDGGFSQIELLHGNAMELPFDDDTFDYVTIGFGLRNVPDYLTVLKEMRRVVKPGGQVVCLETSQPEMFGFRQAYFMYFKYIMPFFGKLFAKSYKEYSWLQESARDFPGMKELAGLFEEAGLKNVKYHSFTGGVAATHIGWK
As to the kind of experiment: Inhibition of Bacillus subtilis MenH methyltransferase assessed as {3H-Me] to DNA at 100 uM relative control. The method in brief: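 Lysate of E. coli JM109 overexpressing B. subtilis MenH (IPTG 1 mM induction, sonicated) in 0.1 M Tris-HCl pH 8.0, 10 mM MgCl2, 10 mM DTT, 1 uM FPP, 1 uM 1,4-dihydroxy-2-naphthoic acid, 1 uM IPP, 20 uM AdoMet plus [3H]-AdoMet; inhibitor 100 uM final; 37 °C 1 h; acid-methanol quench, hexane/2-propanol extraction, scintillation counting; triplicate; % of no-inhibitor activity.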

The test system of assay [15] is Escherichia coli. In words: Inhibition of Escherichia coli DNA methyltransferase Dam assessed as transfer of [3H-Me] to DNA at 100 uM relative to control. Put shortly:
as §3

As to `C=CB(Oc1cccc2cccnc12)c1ccccc1Cl`, the MIC in assay [1] was 64 µg/mL (≈ 218 µM); in [2], 2 µg/mL (≈ 6.81 µM); in [3] it was 1 µg/mL (≈ 3.41 µM); in assay [4], 2 µg/mL (≈ 6.81 µM); in assay [5], 4 µg/mL (≈ 13.6 µM); in assay [6], 0.31 µg/mL (≈ 1.06 µM). The MIC in assay [7] came to 1 µg/mL (≈ 3.41 µM); in [8] it was 16 µg/mL (≈ 54.5 µM); in assay [9], 32 µg/mL (≈ 109 µM); in assay [10], 2 µg/mL (≈ 6.81 µM).

Consider `Fc1ccc(B(Oc2cccc3cccnc23)c2ccc(F)cc2)cc1`, for which the MIC in assay [1] is 32 µg/mL (≈ 92.7 µM); in assay [2] it was 4 µg/mL (≈ 11.6 µM); in [3] it was 2 µg/mL (≈ 5.79 µM); in [4], 32 µg/mL (≈ 92.7 µM); in assay [6] it was 0.62 µg/mL (≈ 1.8 µM); in assay [11], 12.5 µg/mL (≈ 36.2 µM). Also, the MIC stood at 2 µg/mL (≈ 5.79 µM) in assay [7] and 4 µg/mL (≈ 11.6 µM) in assay [10].

For the compound `C=CB(Oc1cccc2cccnc12)c1ccc(Cl)cc1`, the MIC in [1] was more than 64 µg/mL; in assay [2], 2 µg/mL (≈ 6.81 µM); in [3], 1 µg/mL (≈ 3.41 µM); in assay [4], 4 µg/mL (≈ 13.6 µM); in assay [5], 4 µg/mL (≈ 13.6 µM); in assay [6], 0.62 µg/mL (≈ 2.11 µM). The MIC in assay [7] came out at 1 µg/mL (≈ 3.41 µM); in assay [9] it was 32 µg/mL (≈ 109 µM); in assay [10] it was 2 µg/mL (≈ 6.81 µM).

On to `Clc1cccc(B(Oc2cccc3cccnc23)c2cccc(Cl)c2)c1`, for which the MIC is 32 µg/mL (≈ 84.6 µM) in assay [1]; 1 µg/mL (≈ 2.65 µM) in [2]; 2 µg/mL (≈ 5.29 µM) in assay [3]; 4 µg/mL (≈ 10.6 µM) in assay [4]; 6.25 µg/mL (≈ 16.5 µM) in [12]; 2 µg/mL (≈ 5.29 µM) in assay [5]. Further, the MIC turned out to be 0.62 µg/mL (≈ 1.64 µM) in assay [6]; 2 µg/mL (≈ 5.29 µM) in [7]; 0.01 µg/mL (≈ 0.0265 µM) in assay [8]; 32 µg/mL (≈ 84.6 µM) in [9]; 8 µg/mL (≈ 21.2 µM) in assay [10]. The result in assay [13] was Active.

As for `C=CB(Oc1cccc2cccnc12)c1ccc(F)c(Cl)c1`, the MIC in [1] is 32 µg/mL (≈ 103 µM); in assay [2], 2 µg/mL (≈ 6.42 µM); in assay [3], 1 µg/mL (≈ 3.21 µM); in assay [4] it was 2 µg/mL (≈ 6.42 µM); in assay [5] it was 4 µg/mL (≈ 12.8 µM); in assay [6], 0.62 µg/mL (≈ 1.99 µM). Also, the MIC in assay [7] was found to be 2 µg/mL (≈ 6.42 µM); in [9], 32 µg/mL (≈ 103 µM); in assay [10], 4 µg/mL (≈ 12.8 µM).

For `Clc1ccc(B(Oc2cccc3cccnc23)c2ccc(Cl)cc2)cc1`, the MIC in [1] came out at 4 µg/mL (≈ 10.6 µM); in [2] it was 2 µg/mL (≈ 5.29 µM); in [3], 2 µg/mL (≈ 5.29 µM); in [4] it was 4 µg/mL (≈ 10.6 µM); in [12], 6.25 µg/mL (≈ 16.5 µM); in assay [5], 2 µg/mL (≈ 5.29 µM). Also, the MIC in assay [6] came to 0.31 µg/mL (≈ 0.82 µM); in assay [11], 4 µg/mL (≈ 10.6 µM); in assay [7], 2 µg/mL (≈ 5.29 µM); in assay [8] it was 0.03 µg/mL (≈ 0.0794 µM); in assay [9], 64 µg/mL (≈ 169 µM); in assay [10] it was 8 µg/mL (≈ 21.2 µM). In [13], the result was Active.

For `C=CB(Oc1cccc2cccnc12)c1cccc(F)c1`, the MIC in [1] is more than 64 µg/mL; in [2], 2 µg/mL (≈ 7.22 µM); in assay [3], 1 µg/mL (≈ 3.61 µM); in assay [4], 2 µg/mL (≈ 7.22 µM); in assay [12] it was 8 µg/mL (≈ 28.9 µM); in assay [5], 2 µg/mL (≈ 7.22 µM). The MIC in [6] was determined as 0.31 µg/mL (≈ 1.12 µM); in assay [7], 1 µg/mL (≈ 3.61 µM); in assay [8] it was 16 µg/mL (≈ 57.7 µM); in [9] it was 32 µg/mL (≈ 115 µM); in assay [10], 2 µg/mL (≈ 7.22 µM).

As for `Clc1ccc(B(Oc2ccc(Cl)c3cccnc23)c2ccc(Cl)cc2)cc1`, the MIC in assay [1] turned out to be 32 µg/mL (≈ 77.6 µM); in assay [2], 0.5 µg/mL (≈ 1.21 µM); in assay [3], 0.25 µg/mL (≈ 0.606 µM); in assay [4] it was 2 µg/mL (≈ 4.85 µM); in [12], 5.3 µg/mL (≈ 12.8 µM); in assay [5] it was 32 µg/mL (≈ 77.6 µM). The MIC in assay [6] is 0.62 µg/mL (≈ 1.5 µM); in assay [11], 2.6 µg/mL (≈ 6.3 µM); in assay [7], not above 0.125 µg/mL; in [8], 0.01 µg/mL (≈ 0.0242 µM); in [9], 8 µg/mL (≈ 19.4 µM); in [10] it was 0.25 µg/mL (≈ 0.606 µM). Besides, the outcome in assay [13] was Active.

Take `C=CB(Oc1cccc2cccnc12)c1cccc(C#N)c1`: the MIC worked out at 8 µg/mL (≈ 28.2 µM) in assay [1]; 1 µg/mL (≈ 3.52 µM) in [2]; 1 µg/mL (≈ 3.52 µM) in [3]; 2 µg/mL (≈ 7.04 µM) in assay [4]; 8 µg/mL (≈ 28.2 µM) in assay [12]; 4 µg/mL (≈ 14.1 µM) in assay [5]. Besides, the MIC in assay [6] was found to be 0.62 µg/mL (≈ 2.18 µM); in assay [7], 2 µg/mL (≈ 7.04 µM); in assay [8] it was 8 µg/mL (≈ 28.2 µM); in assay [9], 32 µg/mL (≈ 113 µM); in [10], 2 µg/mL (≈ 7.04 µM).

Consider `C=CB(Oc1cccc2cccnc12)c1cccc(Cl)c1`, for which the MIC came to 64 µg/mL (≈ 218 µM) in assay [1]; 2 µg/mL (≈ 6.81 µM) in assay [2]; 1 µg/mL (≈ 3.41 µM) in [3]; 4 µg/mL (≈ 13.6 µM) in [4]; 8 µg/mL (≈ 27.3 µM) in assay [12]; 4 µg/mL (≈ 13.6 µM) in [5]. Further, the MIC in [6] amounted to 0.62 µg/mL (≈ 2.11 µM); in assay [7] it was 4 µg/mL (≈ 13.6 µM); in assay [9], 16 µg/mL (≈ 54.5 µM); in assay [10], 4 µg/mL (≈ 13.6 µM). The inhibition in assay [14] was found to be 50%.

On to `Cc1ccc2cccc(OB(c3ccc(Cl)cc3)c3ccc(Cl)cc3)c2n1`, for which the MIC in [1] was determined as 32 µg/mL (≈ 81.6 µM); in assay [2], 16 µg/mL (≈ 40.8 µM); in assay [3], 8 µg/mL (≈ 20.4 µM); in [4], 16 µg/mL (≈ 40.8 µM); in [11] it was 2 µg/mL (≈ 5.1 µM); in [8] it was 6 µg/mL (≈ 15.3 µM). For the same compound, the result in [13] was Active.

Regarding `C=CB(Oc1cccc2cccnc12)c1ccccc1`, the MIC in assay [1] is more than 64 µg/mL; in assay [2] it was 2 µg/mL (≈ 7.72 µM); in assay [3], 1 µg/mL (≈ 3.86 µM); in assay [4] it was 4 µg/mL (≈ 15.4 µM); in [7], 2 µg/mL (≈ 7.72 µM); in assay [9], 32 µg/mL (≈ 123 µM). Also, the MIC in [10] was determined as 16 µg/mL (≈ 61.7 µM).

Turning to `Clc1ccc(C(Oc2cccc3cccnc23)c2ccc(Cl)cc2)cc1`, the MIC in assay [1] is more than 64 µg/mL; in [2] it was more than 64 µg/mL; in [3], more than 64 µg/mL; in assay [4], more than 64 µg/mL; in assay [5] it was more than 64 µg/mL; in [6] it was more than 5 µg/mL. The MIC in [9] and in assay [10] was more than 64 µg/mL throughout. In addition, the result in [13] and in assay [15] was inactive.
